# Laboratory results as given in ChEMBL document CHEMBL1165995, “Anti-ischemia steroidal saponins from the seeds of Allium fistulosum” (2010).
# Tests used:
# Assay type in all cases: functional
# Conditions in all cases: Homo sapiens, read-out: Activity
# HUVEC [1] = assay: Antiischemic activity against hypoxia/reoxygenation-induced cell injury in HUVEC assessed as cell viability at 0.5 uM by MTT assay
# Summary of the method: (§1)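 HUVEC given hypoxia/reoxygenation (H/R) injury and treated with saponin at one of six dose groups (0.5, 1, 5, 10, 50, 100 µM). Viability was read by MTT assay, with untreated control cells and H/R-only cells as references. Values are mean ± SEM of three independent experiments, and significance was tested against the H/R group.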
# HUVEC [2] = assay: Antiischemic activity against hypoxia/reoxygenation-induced cell injury in HUVEC assessed as cell viability at 1 uM by MTT assay; summary of the method: as §1
# HUVEC [3] = assay: Antiischemic activity against hypoxia/reoxygenation-induced cell injury in HUVEC assessed as cell viability at 5 uM by MTT assay; summary of the method: as §1
# HUVEC [4] = assay: Antiischemic activity against hypoxia/reoxygenation-induced cell injury in HUVEC assessed as cell viability at 10 uM by MTT assay; summary of the method: as §1
# HUVEC [5] = assay: Antiischemic activity against hypoxia/reoxygenation-induced cell injury in HUVEC assessed as cell viability at 100 uM by MTT assay; summary of the method: as §1
# HUVEC [6] = assay: Antiischemic activity against hypoxia/reoxygenation-induced cell injury in HUVEC assessed as cell viability at 50 uM by MTT assay; summary of the method: as §1
SMILES,viability at 0.5 µM (HUVEC [1]) [%],viability at 1 µM (HUVEC [2]) [%],viability at 5 µM (HUVEC [3]) [%],viability at 10 µM (HUVEC [4]) [%],viability at 100 µM (HUVEC [5]) [%],viability at 50 µM (HUVEC [6]) [%]
C[C@@H](CC[C@@]1(O)O[C@H]2C[C@H]3[C@@H]4CC=C5C[C@@H](O[C@@H]6O[C@H](CO)[C@@H](O[C@@H]7O[C@@H](C)[C@H](O)[C@@H](O)[C@H]7O)[C@H](O)[C@H]6O[C@@H]6O[C@@H](C)[C@H](O)[C@@H](O)[C@H]6O)CC[C@]5(C)[C@H]4CC[C@]3(C)[C@H]2[C@@H]1C)CO[C@@H]1O[C@H](CO)[C@@H](O)[C@H](O)[C@H]1O,60.7,63.5,69.4,72.1,68.6,74.3
C[C@@H](CC[C@@]1(O)O[C@H]2C[C@H]3[C@@H]4CC=C5C[C@@H](O[C@@H]6O[C@H](CO)[C@@H](O[C@@H]7O[C@@H](C)[C@H](O[C@@H]8O[C@@H](C)[C@H](O)[C@@H](O)[C@H]8O)[C@@H](O)[C@H]7O)[C@H](O)[C@H]6O[C@@H]6O[C@@H](C)[C@H](O)[C@@H](O)[C@H]6O)CC[C@]5(C)[C@H]4CC[C@]3(C)[C@H]2[C@@H]1C)CO[C@@H]1O[C@H](CO)[C@@H](O)[C@H](O)[C@H]1O,64,65.2,69.5,73.3,62.8,73.6
CC1=C(CC[C@H](C)CO[C@@H]2O[C@H](CO)[C@@H](O)[C@H](O)[C@H]2O)O[C@H]2C[C@H]3[C@@H]4CC=C5C[C@@H](O[C@@H]6O[C@H](CO)[C@@H](O[C@@H]7O[C@@H](C)[C@H](O)[C@@H](O)[C@H]7O)[C@H](O)[C@H]6O[C@@H]6O[C@@H](C)[C@H](O)[C@@H](O)[C@H]6O)C(=O)C[C@]5(C)[C@H]4CC[C@]3(C)[C@@H]12 [FISTULOSAPONIN A],59.5,76.3,80.1,82.7,78.2,86.3
C[C@@H](CC[C@@]1(O)O[C@H]2C[C@H]3[C@@H]4CC=C5C[C@@H](O[C@@H]6O[C@H](CO)[C@@H](O[C@@H]7O[C@@H](C)[C@H](O)[C@@H](O)[C@H]7O)[C@H](O)[C@H]6O[C@@H]6O[C@@H](C)[C@H](O)[C@@H](O)[C@H]6O)C(=O)C[C@]5(C)[C@H]4CC[C@]3(C)[C@H]2[C@@H]1C)CO[C@@H]1O[C@H](CO)[C@@H](O)[C@H](O)[C@H]1O [FISTULOSAPONIN B],65.7,71.8,77.2,79.4,74.8,82.1
C[C@@H](CC[C@@]1(O)O[C@H]2C[C@H]3[C@@H]4CC=C5C[C@@H](O[C@@H]6O[C@H](CO)[C@@H](O)[C@H](O)[C@H]6O[C@@H]6O[C@@H](C)[C@H](O[C@@H]7O[C@@H](C)[C@H](O)[C@@H](O)[C@H]7O)[C@@H](O)[C@H]6O)C(=O)C[C@]5(C)[C@H]4CC[C@]3(C)[C@H]2[C@@H]1C)CO[C@@H]1O[C@H](CO)[C@@H](O)[C@H](O)[C@H]1O [FISTULOSAPONIN C],71.7,74.8,79.7,81.2,69.5,84.6
C[C@@H](CC[C@@]1(O)O[C@H]2C[C@H]3[C@@H]4CC=C5C[C@@H](O[C@@H]6O[C@H](CO)[C@@H](O)[C@H](O)[C@H]6O[C@@H]6O[C@H](CO)[C@@H](O)[C@H](O)[C@H]6O[C@@H]6O[C@H](CO)[C@@H](O)[C@H](O)[C@H]6O)C(=O)C[C@]5(C)[C@H]4CC[C@]3(C)[C@H]2[C@@H]1C)CO[C@@H]1O[C@H](CO)[C@@H](O)[C@H](O)[C@H]1O [FISTULOSAPONIN D],68.9,72.6,78.2,79.8,75.6,82.4
CC1=C(CC[C@H](C)CO[C@@H]2O[C@H](CO)[C@@H](O)[C@H](O)[C@H]2O)O[C@H]2C[C@H]3[C@@H]4CC=C5C[C@@H](O[C@@H]6O[C@H](CO)[C@@H](O)[C@H](O)[C@H]6O[C@@H]6O[C@H](CO)[C@@H](O)[C@H](O)[C@H]6O[C@@H]6O[C@H](CO)[C@@H](O)[C@H](O)[C@H]6O)[C@H](O)C[C@]5(C)[C@H]4CC[C@]3(C)[C@@H]12 [FISTULOSAPONIN E],60.9,64.3,70.2,77.9,68,75.4
C[C@@H](CC[C@@]1(O)O[C@H]2C[C@H]3[C@@H]4CC=C5C[C@@H](O[C@@H]6O[C@H](CO)[C@@H](O)[C@H](O)[C@H]6O[C@@H]6O[C@H](CO)[C@@H](O)[C@H](O)[C@H]6O[C@@H]6O[C@H](CO)[C@@H](O)[C@H](O)[C@H]6O)[C@H](O)C[C@]5(C)[C@H]4CC[C@]3(C)[C@H]2[C@@H]1C)CO[C@@H]1O[C@H](CO)[C@@H](O)[C@H](O)[C@H]1O [FISTULOSAPONIN F],62.3,68.3,74.1,75.5,71.2,77.4
C[C@@H](CC[C@@]1(O)O[C@H]2C[C@H]3[C@@H]4CC=C5C[C@@H](O[C@@H]6O[C@H](CO)[C@@H](O)[C@H](O[C@@H]7O[C@H](CO)[C@@H](O)[C@H](O)[C@H]7O)[C@H]6O[C@@H]6O[C@@H](C)[C@H](O)[C@@H](O)[C@H]6O)CC[C@]5(C)[C@H]4CC[C@]3(C)[C@H]2[C@@H]1C)CO[C@@H]1O[C@H](CO)[C@@H](O)[C@H](O)[C@H]1O [PROTOGRACILLIN],60.9,69.5,75.2,77.9,68,78.2
